For assay [1], the target named is Melanocyte-stimulating hormone receptor (Mus musculus, UniProt Q01727). Nature of the assay: Agonist activity at mouse MC1 receptor expressed in HEK293 cells after 6 hrs by cAMP-based beta-galactosidase reporter gene assay. The method, boiled down:
(§1)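 HEK-293 cells stably expressing the mouse receptor, kept in DMEM with 10% fetal calf serum, transfected with CRE/β-galactosidase reporter. Efficacy is relative to NDP-MSH on the same plate. EC50 is the mean of duplicate wells from three or more independent experiments, fitted by nonlinear least squares.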
A general note: Reporter assays use an easily measured gene product as a stand-in for the process of interest.

Assay [2] has as its target Melanocortin receptor 5 (Mus musculus, UniProt P41149). Nature of the assay: Agonist activity at mouse MC5 receptor expressed in HEK293 cells after 6 hrs by cAMP-based beta-galactosidase reporter gene assay. The method, boiled down:
as §1

Assay [3] has as its target Melanocortin receptor 3 (Mus musculus, UniProt P33033). Nature of the assay: Agonist activity at mouse MC3 receptor expressed in HEK293 cells after 6 hrs by cAMP-based beta-galactosidase reporter gene assay. The gist of the method:
as §1

For assay [4], the target named is Melanocortin receptor 4 (Mus musculus, UniProt P56450). Nature of the assay: Agonist activity at mouse MC4 receptor expressed in HEK293 cells after 6 hrs by cAMP-based beta-galactosidase reporter gene assay. The method, boiled down: as §1
Sequence of Melanocortin receptor 4 (P56450 whole entry): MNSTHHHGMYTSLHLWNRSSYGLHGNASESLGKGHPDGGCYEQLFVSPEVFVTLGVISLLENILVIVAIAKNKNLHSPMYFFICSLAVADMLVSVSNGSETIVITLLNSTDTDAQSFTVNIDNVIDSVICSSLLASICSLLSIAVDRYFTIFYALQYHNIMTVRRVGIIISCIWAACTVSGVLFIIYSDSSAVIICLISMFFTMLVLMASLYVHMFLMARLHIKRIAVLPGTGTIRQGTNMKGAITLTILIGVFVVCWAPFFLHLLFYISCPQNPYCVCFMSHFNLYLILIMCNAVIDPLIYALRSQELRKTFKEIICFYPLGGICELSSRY

For orientation: EC50 means the concentration at which the effect is half-maximal. Low values mean a more potent agent, high ones a less potent agent.

Sequence of Melanocortin receptor 5 (P41149 whole entry): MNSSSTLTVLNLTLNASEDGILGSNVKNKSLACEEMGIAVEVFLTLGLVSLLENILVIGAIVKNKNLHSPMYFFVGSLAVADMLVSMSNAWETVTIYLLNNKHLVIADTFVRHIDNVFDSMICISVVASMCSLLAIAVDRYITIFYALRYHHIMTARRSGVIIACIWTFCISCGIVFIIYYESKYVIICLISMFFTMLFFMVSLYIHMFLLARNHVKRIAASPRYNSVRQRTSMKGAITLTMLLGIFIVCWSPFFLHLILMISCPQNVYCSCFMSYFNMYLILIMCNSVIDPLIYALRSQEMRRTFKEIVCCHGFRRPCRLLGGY
Sequence of Melanocyte-stimulating hormone receptor (Q01727 whole entry): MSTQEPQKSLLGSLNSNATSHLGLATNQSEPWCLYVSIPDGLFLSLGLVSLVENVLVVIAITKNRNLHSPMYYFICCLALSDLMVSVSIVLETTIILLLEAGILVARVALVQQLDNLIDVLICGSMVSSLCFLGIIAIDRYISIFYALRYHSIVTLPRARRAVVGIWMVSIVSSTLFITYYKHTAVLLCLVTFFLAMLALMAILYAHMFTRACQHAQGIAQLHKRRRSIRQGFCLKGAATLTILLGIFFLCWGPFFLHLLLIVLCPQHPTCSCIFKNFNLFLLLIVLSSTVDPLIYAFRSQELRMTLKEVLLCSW
Sequence of Melanocortin receptor 3 (P33033 whole entry): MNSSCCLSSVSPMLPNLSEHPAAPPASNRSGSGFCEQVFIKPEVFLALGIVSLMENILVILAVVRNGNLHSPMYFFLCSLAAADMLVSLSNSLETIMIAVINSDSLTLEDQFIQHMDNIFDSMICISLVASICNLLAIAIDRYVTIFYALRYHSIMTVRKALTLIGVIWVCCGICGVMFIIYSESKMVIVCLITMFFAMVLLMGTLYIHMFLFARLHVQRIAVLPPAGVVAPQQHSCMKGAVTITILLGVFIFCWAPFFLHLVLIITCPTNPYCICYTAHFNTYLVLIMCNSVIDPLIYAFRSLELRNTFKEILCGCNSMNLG

For the compound `C[C@@H]1NC(=O)[C@H](CC(N)=O)NC(=O)[C@@H](Cc2c[nH]c3ccccc23)[C@]23CCCN2C(=O)[C@@H](CSCC3=O)NC(=O)[C@@H](Cc2ccccc2)NC(=O)[C@H](Cc2cnc[nH]2)NC(=O)[C@@H](NC(=O)[C@@H](N)Cc2ccc(O)cc2)CSSC[C@@H](C(=O)N[C@@H](Cc2ccc(O)cc2)C(N)=O)NC(=O)[C@H](Cc2ccccc2)NC1=O`, the EC50 in assay [1] worked out at 16 nM; in assay [2], 630 nM; in assay [3], 7120 nM; in assay [4] it was 1270 nM.

The values are drawn from BindingDB's records for doi:10.1021/jm301253y (University of Florida, 2013).
